From ChEMBL document CHEMBL1269007, “Synthesis and biological evaluation of Apogossypolone derivatives as pan-active inhibitors of antiapoptotic B-cell lymphoma/leukemia-2 (Bcl-2) family proteins” (J Med Chem, 2010)
“And” between values parts separate entries of the source, which are not always exact repeats. Equal values may be shown once. The source made the active and inactive calls. No cut-off for these calls is given here.

Columns and labels:
[1] = test system: Mus musculus; test: Reduction of spleen weight in ip dosed human Bcl2 expressing B6 transgenic BALB/c mouse administered as single dose after 24 hrs; assay type: functional, organism-based
[2] = test system: Mus musculus; test: Toxicity in human PPC1 cells xenografted nude mouse assessed as mortality at 25 mg/kg, ip administered weekly 3 times; assay type: organism-based, PPC-1; design: dose 25 mg/kg, route intraperitoneal; conditions: in vivo
How it was run: (§1)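 PPC-1 flank xenografts (5×10^6 cells s.c.) in female 6-week-old nude mice, size-matched at 200 mm³, 6 per group. Compound given i.p. three times in the first week in ethanol:Cremophor EL:saline 10:10:80 (500 μL); controls got saline. Survival and body weight monitored during week 1.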

[3] = molecular target: T1, Bcl-2-like protein 1 (Homo sapiens, UniProt Q07817); test: Binding affinity Bcl-xL by isothermal titration calorimetry assay
[4] = Metabolic stability of the compound in rat plasma after 40 mins; assay type: ADME, cell-free; conditions: read-out: Stability
[5] = molecular target: T1, Bcl-2-like protein 1; test: Binding affinity Bcl-xL at 200 uM by one-dimensional 1H nuclear magnetic resonance spectroscopy
[6] = molecular target: T2, Bcl-2-related protein A1 (Homo sapiens, UniProt Q16548); test: Displacement of F-BakBH3 from Bfl-1 after 30 mins by fluorescence polarization assay
T2 sequence (Q16548 whole entry): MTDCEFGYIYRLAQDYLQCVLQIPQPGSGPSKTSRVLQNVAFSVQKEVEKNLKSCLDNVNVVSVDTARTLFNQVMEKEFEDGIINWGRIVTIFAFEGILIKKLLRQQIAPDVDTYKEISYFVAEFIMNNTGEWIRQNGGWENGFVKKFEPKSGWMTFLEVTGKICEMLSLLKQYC

[7] = molecular target: Induced myeloid leukemia cell differentiation protein Mcl-1 (Homo sapiens, UniProt Q07820); test: Displacement of FITC-Bim BH3 peptide from Mcl-1 after 10 mins by fluorescence polarization assay
[8] = test system: Mus musculus; test: Toxicity in human Bcl2 expressing B6 transgenic BALB/c mouse assessed as mortality at 60 umol/kg, ip administered as single dose after 24 hrs; assay type: organism-based; conditions: in vivo
How it was run: (§2)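 Age- and sex-matched B6 Bcl2 transgenic mice (human BCL-2/IgH minigene on Balb/c background, no aggressive lymphoma yet) given a single i.p. injection of compound in 500 μL ethanol:Cremophor EL:saline 10:10:80. Controls received vehicle. Animals sacrificed at 24 h with Avertin; spleen removed and weighed.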

[9] = molecular target: T1, Bcl-2-like protein 1; test: Displacement of F-BakBH3 from Bcl-xL after 30 mins by fluorescence polarization assay
How it was run: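 GST-Bcl-XL ΔTM (100 nM) preincubated with varying compound concentrations in PBS pH 7.4 for 10 min at room temperature. FITC-labelled Bak BH3 peptide (2.5 μL of 100 nM stock) then added. Polarization read at 480/535 nm after 30 min at room temperature. Wild-type and mutant Bak BH3 peptides served as plate controls. IC50 from sigmoidal dose-response fit; mean of three independent experiments ± SE.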

[10] = test system: Mus musculus; test: Toxicity in human Bcl2 expressing B6 transgenic BALB/c mouse assessed as mortality at 30 umol/kg, ip administered as single dose after 24 hrs; assay type: organism-based; conditions: in vivo; how it was run: as §2
[11] = Metabolic stability of the compound in rat microsomes after 40 mins; assay type: ADME, Microsome; conditions: read-out: Stability
[12] = test system: Mus musculus; test: Reduction of spleen weight in human Bcl2 expressing B6 transgenic BALB/c mouse at 30 umol/kg, ip administered as single dose after 24 hrs; assay type: functional; design: scale not given: the % may be the effect or the level left
[13] = molecular target: Apoptosis regulator Bcl-2 (Homo sapiens, UniProt P10415); test: Displacement of FITC-Bim BH3 peptide from Bcl-2 after 10 mins by fluorescence polarization assay
[14] = species on record: Homo sapiens; test: Induction of apoptosis in human CLL after 24 hrs by annexin V-FITC and propidium iodide staining; assay type: functional
How it was run: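 Freshly isolated primary leukaemic cells from CLL patients cultured in RPMI 1640 with 10% FBS and penicillin/streptomycin with various compound concentrations for 1 day. Annexin V-FITC/propidium iodide staining read by flow cytometry; annexin-V-negative, PI-negative cells counted as viable; LD50 derived from dose-response.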

[15] = test system: Mus musculus; test: Reduction of spleen weight in human Bcl2 expressing B6 transgenic BALB/c mouse at 60 umol/kg, ip administered as single dose after 24 hrs relative to control; assay type: functional; design: scale not given: the % may be the effect or the level left
[16] = test system: Mus musculus; test: Toxicity in human PPC1 cells xenografted nude mouse assessed as mortality at 50 mg/kg, ip administered weekly 3 times; assay type: organism-based, PPC-1; design: dose 50 mg/kg, route intraperitoneal; conditions: in vivo; how it was run: as §1
[17] = test system: Mus musculus; test: Toxicity in human Bcl2 expressing B6 transgenic BALB/c mouse assessed as weight loss up to 120 umol/kg, ip administered as single dose after 24 hrs; assay type: organism-based; conditions: in vivo
[18] = test system: Mus musculus; test: Toxicity in human Bcl2 expressing B6 transgenic BALB/c mouse up to 120 umol/kg, ip administered as single dose after 24 hrs; assay type: organism-based; conditions: in vivo
How it was run: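 B6 Bcl-2 transgenic Balb/c mice, age- and sex-matched, given one intraperitoneal dose (60 or 120 μmol/kg, also 30 μmol/kg) in ethanol:Cremophor EL:saline 10:10:80, 500 μL; survival and signs of toxicity observed over 24 h before sacrifice.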

[19] = test system: PPC-1; test: Antitumor activity against human PPC1 cells xenografted in nude mouse assessed as tumor regression at 50 mg/kg, ip administered weekly 3 times; assay type: functional, organism-based; design: dose 50 mg/kg
How it was run: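 Female 6-week-old nude mice given 5×10^6 cells in 0.2 ml PBS subcutaneously in the flank; tumours size-matched at 200 mm³, 6 mice/group. Intraperitoneal injections in ethanol:Cremophor EL:saline 10:10:80 (500 μL), three times week 1, twice week 2, once week 3; controls received saline. Caliper volume (length×width²/2) two to three times weekly; T/C% = mean treated/mean control volume.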

[20] = test system: Mus musculus; test: Reduction of spleen weight in human Bcl2 expressing B6 transgenic BALB/c mouse at 60 umol/kg, ip administered as single dose after 24 hrs; assay type: functional; design: scale not given: the % may be the effect or the level left
[21] = test system: PPC-1; test: Antitumor activity against human PPC1 cells xenografted in nude mouse assessed as tumor regression at 50 mg/kg, ip administered 5 times measured on after 2 weeks relative to control; assay type: functional; conditions: route intraperitoneal
How it was run: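 Female 6-week-old nude mice injected s.c. in the flank with 5×10^6 PPC-1 cells in 0.2 ml PBS; size-matched at 200 mm³, 6 per group. Compound given i.p. in ethanol:Cremophor EL:saline 10:10:80 (500 μL), three times in week 1, twice in week 2, once in week 3; controls got saline. Caliper volume (length × width²/2) 2–3 times weekly; T/C% = mean treated volume / mean control volume.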

[22] = test system: Mus musculus; test: Toxicity in human PPC1 cells xenografted nude mouse assessed as weight loss at 50 mg/kg, ip administered weekly 3 times; assay type: organism-based, PPC-1; design: dose 50 mg/kg, route intraperitoneal; conditions: in vivo
How it was run: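 Nude mice carrying subcutaneous flank xenografts (5×10^6 cells), size-matched at 200 mm³, 6 per group. Dosed intraperitoneally in ethanol:Cremophor EL:saline 10:10:80, three times in week 1, twice in week 2, once in week 3; saline controls. Body weight followed over treatment and reported as average percentage loss.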

[23] = test system: BP3; test: Induction of apoptosis in human BP3 cells expressing high level of Bfl-1 and Mcl-1 after 24 hrs by annexin V-FITC and propidium iodide staining; assay type: functional, cell-based
[24] = test system: RS4-11; test: Induction of apoptosis in human RS4:11 cells expressing high level of Bcl-2 and Bcl-xL after 24 hrs by annexin V-FITC and propidium iodide staining; assay type: functional, cell-based

T1 sequence (Q07817 whole entry): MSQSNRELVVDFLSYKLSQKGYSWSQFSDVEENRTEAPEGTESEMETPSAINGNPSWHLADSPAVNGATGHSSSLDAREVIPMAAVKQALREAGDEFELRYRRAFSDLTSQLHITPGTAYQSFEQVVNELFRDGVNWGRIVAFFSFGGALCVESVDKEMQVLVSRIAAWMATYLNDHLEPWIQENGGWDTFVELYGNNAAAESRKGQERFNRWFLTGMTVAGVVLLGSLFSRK
Sequence of Apoptosis regulator Bcl-2 (P10415 whole entry): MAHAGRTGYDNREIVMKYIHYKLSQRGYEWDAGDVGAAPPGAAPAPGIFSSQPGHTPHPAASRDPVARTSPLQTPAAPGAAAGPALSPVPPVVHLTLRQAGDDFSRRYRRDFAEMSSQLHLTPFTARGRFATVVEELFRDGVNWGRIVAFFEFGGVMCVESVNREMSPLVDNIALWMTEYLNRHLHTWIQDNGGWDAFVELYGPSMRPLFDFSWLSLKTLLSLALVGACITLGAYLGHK
Sequence of Induced myeloid leukemia cell differentiation protein Mcl-1 (Q07820 whole entry): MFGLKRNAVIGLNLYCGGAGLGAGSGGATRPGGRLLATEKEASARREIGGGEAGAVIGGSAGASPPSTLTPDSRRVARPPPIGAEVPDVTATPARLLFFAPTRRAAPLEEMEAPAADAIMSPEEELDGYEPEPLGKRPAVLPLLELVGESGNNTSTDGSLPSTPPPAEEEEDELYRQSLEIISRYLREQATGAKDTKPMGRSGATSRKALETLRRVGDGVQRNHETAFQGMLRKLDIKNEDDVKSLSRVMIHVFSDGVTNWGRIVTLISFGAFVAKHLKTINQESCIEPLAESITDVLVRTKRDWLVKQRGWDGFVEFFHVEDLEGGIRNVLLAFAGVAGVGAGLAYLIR

| Structure (SMILES) | Activity [1] | Kd [3] [nM] | remaining at 40 min [4] [%] | Activity [5] | Ki [6] [nM] | IC50 [7] [nM] | Ki [7] [nM] | IC50 [9] [nM] | Ki [9] [nM] | IC50 [13] [nM] | Ki [13] [nM] | LD50 [14] [µM] | Activity [19] | Activity [20] [%] | Activity [21] [%] | Activity [22] | Activity [23] | Activity [24] | further results |
| --- | --- | --- | --- | --- | --- | --- | --- | --- | --- | --- | --- | --- | --- | --- | --- | --- | --- | --- | --- |
| CC1=C(C2=C(C)C(=O)c3c(cc(O)c(O)c3Cc3ccccc3)C2=O)C(=O)c2cc(O)c(O)c(Cc3ccccc3)c2C1=O | Dose-dependent effect | 450 | 95 | Active | 430 | 240 | 160 | 340 | 230 | 290 | 190 |  |  |  |  |  |  |  | Activity [2]: Toxic; IC50 [6]: 650 nM; Activity [8]: Toxic; Activity [10]: Non-toxic; remaining at 40 min [11]: 91%; Activity [12]: 86% |
| CC1=C(C2=C(C)C(=O)c3c(cc(O)c(O)c3CCc3ccc(C)cc3)C2=O)C(=O)c2cc(O)c(O)c(CCc3ccc(C)cc3)c2C1=O | Dose-dependent effect | 2500 | 86 | Active |  | 2050 | 1370 | 3100 | 2070 | 3120 | 2080 | 10 | Active | 30 | 33 | 5% and 6.8% | Dose-dependent effect | Dose-dependent effect | Activity [14]: Dose-dependent effect; Activity [15]: 60%; Activity [16]: Non-toxic; Activity [17]: 5%; Activity [18]: Non-toxic |
| CC1=C(C2=C(C)C(=O)c3c(cc(O)c(O)c3C(C)C)C2=O)C(=O)c2cc(O)c(O)c(C(C)C)c2C1=O | Dose-dependent effect |  | 77 | Active | 1470 |  | 430 |  | 420 |  | 250 | > 30 | Active | 20 | 65 | 9.3% | Dose-dependent effect | Dose-dependent effect |  |
